One assay has as its system Toxoplasma gondii. Nature of the assay: Antiparasitic activity against Toxoplasma gondii in human foreskin fibroblast by beta-galactosidase assay. The class given is functional, organism-based. An outline of the steps: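 Human foreskin fibroblasts grown to confluence, then infected with T. gondii strain stably expressing bacterial β-galactosidase; parasite growth allowed 5 days with test samples present. Chlorophenol red-β-D-galactopyranoside added, further 2–4 h incubation, absorbance read at 570 nm as measure of parasite viability. IC50 reported.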

For assay [1], the target named is cGMP-dependent protein kinase (Eimeria tenella). Nature of the assay: Inhibition of Eimeria tenella cGMP-dependent protein kinase assessed as inhibition of transfer of phosphate group by radiometric assay.

A value given as a limit tells only on which side of the number the result lay.

What is called IC50 is the concentration that gives 50% inhibition. With `CN1CCC(c2cc(-c3ccncc3)c(-c3ccc(F)cc3)[nH]2)CC1`, the values for the IC50 (with Toxoplasma gondii; in assay [1]) were 0.21 µM and less than 0.001 µM, respectively.
Consider `COc1c(O)c(-c2ccccc2)cc(O)c1-c1ccccc1O`, for which the concentration for half-maximal inhibition (IC50) with Toxoplasma gondii was found to be 10.4 µM; in assay [1], 5.2 µM.
Taken in the same sequence, the figures for `COc1c(O)c(-c2ccccc2)cc(O)c1-c1cc(O)ccc1O` were 9.5 µM and 5.8 µM.
Taken in the same sequence, the figures for `COc1cc(-c2ccccc2)c(O)c(O)c1-c1ccccc1` [TERFEROL] were 26.8 µM and 3.9 µM.

Source of the values: ChEMBL document CHEMBL1157340, “Highly substituted terphenyls as inhibitors of parasite cGMP-dependent protein kinase activity” (J Nat Prod, 2006).
